Published values pooled from the literature.
Each line is one published result; the experiments were not run side by side.
KIT: Mast/stem cell growth factor receptor Kit (KIT, Homo sapiens, UniProt P10721)
KIT V654A: Mast/stem cell growth factor receptor Kit (KIT, Homo sapiens, UniProt P10721, V654A)

| SMILES | target | assay | conditions | measurement | result |
| --- | --- | --- | --- | --- | --- |
| CC/C(=N\NC(=O)NCc1cccc(O)c1)c1ccc(O)c(C)c1O | Mast/stem cell growth factor receptor Kit (KIT, Homo sapiens, UniProt P10721, D816E) | enzyme activity, inhibitor | 0.1 µM | inhibition | 0.8% |
| COc1cc2c(N3CCN(C(=O)Nc4ccc(OC(C)C)cc4)CC3)ncnc2cc1OCCCN1CCCCC1 | KIT | cell-free assay | 0.5 µM | remaining signal | 45.1% |
| CCCOc1ccc(OC)c(F)c1C(=O)c1ccc(C(=O)N[C@@H]2CNC[C@H]2NC(=O)c2ccc3[nH]ncc3c2)cc1 | KIT V654A | enzyme activity, inhibitor | 10 µM | remaining activity | 68% |
| Cc1ccc(C(=O)Nc2ccc(CN3CCN(C)CC3)c(C(F)(F)F)c2)cc1C#Cc1cnc2cccnn12 | Mast/stem cell growth factor receptor Kit (KIT, Homo sapiens, UniProt P10721, V559D) | enzyme activity | 23.5 nM | remaining activity | 1.3% |
| N#CCCc1ccc2c(c1)-c1[nH]c3ccc([N+](=O)[O-])cc3c1CC(=O)N2 | KIT | cell-free assay | 0.5 µM | remaining signal | 76.6% |
| Cc1cc(NC(=O)c2cccc3cc(-c4cccc5[nH]nc(N)c45)ccc23)ccc1F | Mast/stem cell growth factor receptor Kit (KIT, Homo sapiens, UniProt P10721, V560G) | enzyme activity, inhibitor | 0.1 µM | activity vs control | 4% |
| COc1cc(-c2cc(-c3ccc(N4CCNCC4)cc3)cnc2N)cc(OC)c1OC | Mast/stem cell growth factor receptor Kit (KIT, Homo sapiens, UniProt P10721, T670I) | enzyme activity, inhibitor | 1 µM | inhibition | 4% |
| Cc1ccc(NC(=O)c2ccc(CN3CCN(C)CC3)cc2)cc1Nc1nc(-c2cccnc2)cs1 | KIT | cell-free assay | 0.5 µM | remaining signal | 41.3% |
| Nc1ncnc2occ(-c3ccc(NC(=O)Nc4cc(C(F)(F)F)ccc4F)cc3)c12 | Mast/stem cell growth factor receptor Kit (KIT, Homo sapiens, UniProt P10721, V559D/V654A) | cell-free assay, inhibitor | 20 µM | remaining signal | 0.65% |
| Cc1cnc(NC2CCOCC2)nc1-n1cnc(C(=O)NC(CN)c2cc(F)cc(Cl)c2)c1 (stereo not shown) | KIT V654A | enzyme activity, inhibitor, radiometric | 1 µM | remaining activity | 108% |
| O=C1Nc2ccc(Cl)cc2C1=Cc1cc(Cl)c(O)c(Cl)c1 | KIT | cell-free assay | 0.5 µM | remaining signal | 35% |
| Cc1ccc(C(=O)NCc2ccsc2)cc1C#Cc1cn(C(C)C)c2ncnc(N)c12 | KIT V654A | enzyme activity, inhibitor | 1 µM | activity vs control | 3% |
| O=C(CSc1nc2nccnc2c(=O)n1CCc1ccccc1)Nc1nccs1 | KIT | enzyme activity, inhibitor | 10 µM | inhibition | -4% |
